In ChEMBL document CHEMBL1124871, “Synthesis and antiviral activity of some acyclic and C-acyclic pyrrolo[2,3-d]pyrimidine nucleoside analogues” (J Med Chem, 1990) one finds IC50 and selectivity ratio data, which are given here for 32 compounds.

The first data set deals with Human alphaherpesvirus 2. Description: Inhibitory activity against herpes simplex virus. It counts as functional, organism-based.
Conditions: not given
An outline of the steps:
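One-day-old confluent HEp-2 monolayers preinfected 1.5 h at 37 °C with HSV-2 (G and Lovelace strains); 3-fold dilutions over seven points, 72 h at 37 °C. Virus presence and toxicity scored visually by CPE. Uninfected cells with compound served as cytotoxicity control; virus inoculum checked by back-titration. IC50 recorded.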
As to `Nc1nc2c(ncn2COC(CO)CO)c(=O)[nH]1` [GANCICLOVIR], the IC50 was 32 µM.

The test system of the next data set is Human immunodeficiency virus. Description: Inhibitory activity against HIV in Alex cells. The settings on record: Human immunodeficiency virus 1, Alex. It counts as functional, organism-based. The procedure, abridged: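 Alex cells preinfected with HIV for 3 h at 37 °C; compounds added in 3- or 5-fold dilutions (four for screening, eight for confirmation). Incubated 8 days at 37 °C in CO2, medium/sample changed on day 4. Reverse transcriptase measured on day 8. Uninfected cells exposed to the same dilutions for cytotoxicity. IC50 recorded.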
Turning to `N#Cc1cn(CC(O)CO)c2nc(N)nc(O)c12` (centres undefined), the 50% inhibitory concentration (IC50) is over 200 µM.

Compound `CSc1c(C#N)c2c(N)ncnc2n1COCCO` had an IC50 of over 200 µM.

`CSc1c(C(N)=O)c2c(O)nc(N)nc2n1COC(CO)CO` returned a half-inhibitory concentration (IC50) of over 200 µM.

In turn, `NC(=O)c1cn(COCCO)c2nc(N)nc(O)c12` displayed an IC50 of over 200 µM.

In turn, `N#Cc1cn(COCCO)c2nc(N)nc(O)c12` registered an IC50 of over 200 µM.

The compound `CSc1c(C(N)=O)c2c(N)ncnc2n1CC(O)CO` (centres undefined) displayed an IC50 of over 200 µM.

The compound `NC(=O)c1cn(CC(O)CO)c2nc(N)nc(O)c12` (centres undefined) yielded an IC50 of over 200 µM.

`CSc1c(C#N)c2c(O)nc(N)nc2n1COC(CO)CO` registered an IC50 of over 200 µM.

In turn, `CSc1c(C#N)c2c(O)nc(N)nc2n1CC(O)CCO` (centres undefined) gave an IC50 of over 200 µM.

As for `N#Cc1cn(CC(O)CCO)c2ncnc(N)c12` (centres undefined), the IC50 was over 200 µM.

The compound `CSc1c(C#N)c2c(O)nc(N)nc2n1CC(O)CO` (centres undefined) showed an IC50 of over 200 µM.

On to `CSc1c(C#N)c2c(O)nc(N)nc2n1COCCO`, for which the IC50 is over 200 µM.

As for `N#Cc1cn(COCCO)c2ncnc(N)c12`, half-maximal inhibition (IC50) was put at 46 µM. This lies in the double-digit micromolar range.

Regarding `NC(=O)c1cn(COCCO)c2ncnc(N)c12`, the 50% inhibitory concentration (IC50) is over 200 µM.

For the compound `CSc1c(C(N)=O)c2c(N)ncnc2n1COCCO`, the half-inhibitory concentration (IC50) was over 200 µM.

Take `NC(=O)c1cn(COC(CO)CO)c2ncnc(N)c12`: the IC50 is over 200 µM.

In the case of `CSc1c(C(N)=O)c2c(N)ncnc2n1CC(O)CCO` (centres undefined), the IC50 was over 200 µM.

With `CSc1c(C#N)c2c(N)ncnc2n1CC(O)CO` (centres undefined), the IC50 was over 200 µM.

As for `NC(=O)c1cn(COC(CO)CO)c2nc(N)nc(O)c12`, the IC50 was over 200 µM.

`N#Cc1cn(COC(CO)CO)c2nc(N)nc(O)c12` registered an IC50 of 3 µM.

Compound `N#Cc1cn(CC(O)CO)c2ncnc(N)c12` (centres undefined) came in with an IC50 of 197 µM.

On to `N#Cc1cn(CC(O)CCO)c2nc(N)nc(O)c12` (centres undefined), for which the IC50 is over 200 µM.

As for `CSc1c(C(N)=O)c2c(N)ncnc2n1COC(CO)CO`, the IC50 was over 200 µM.

`CSc1c(C(N)=O)c2c(O)nc(N)nc2n1CC(O)CO` (centres undefined) displayed an IC50 of over 200 µM.

`NC(=O)c1cn(CC(O)CO)c2ncnc(N)c12` (centres undefined): the IC50 was over 200 µM.

Regarding `NC(=O)c1cn(CC(O)CCO)c2ncnc(N)c12` (centres undefined), the IC50 is over 200 µM.

For `CSc1c(C(N)=O)c2c(O)nc(N)nc2n1CC(O)CCO` (centres undefined), the IC50 was over 200 µM.

On to `CSc1c(C#N)c2c(N)ncnc2n1COC(CO)CO`, for which the IC50 was found to be 20 µM.

Regarding `NC(=O)c1cn(CC(O)CCO)c2nc(N)nc(O)c12` (centres undefined), the IC50 is over 200 µM.

The compound `CSc1c(C#N)c2c(N)ncnc2n1CC(O)CCO` (centres undefined) had an IC50 of 100 µM.

Regarding `Cc1cn([C@H]2C[C@H](N=[N+]=[N-])[C@@H](CO)O2)c(=O)[nH]c1=O` [ZIDOVUDINE], the IC50 was found to be 0.01 µM.

Tested on in the next data set: not listed separately
The experiment in a line: Therapeutic ratio at 400 uM toxicity to Alex cells. It counts as cell-based. Particulars: human.
For the compound `N#Cc1cn(COC(CO)CO)c2nc(N)nc(O)c12`, the selectivity ratio is 133.

In the case of `CSc1c(C#N)c2c(N)ncnc2n1COC(CO)CO`, the selectivity ratio at 400 µM stood at 40.

The IC50 is the midpoint of a concentration-inhibition curve.
